# Experimental data collected from several papers.
# Lines come from different studies, so protocols differ.
# STK17B: Serine/threonine-protein kinase 17B (STK17B, Homo sapiens, UniProt O94768)
# ache: Acetylcholinesterase (ache, Electrophorus electricus, UniProt O42275)
# STK32A: Serine/threonine-protein kinase 32A (STK32A, Homo sapiens, UniProt Q8WU08)
# RPS6KB2: Ribosomal protein S6 kinase beta-2 (RPS6KB2, Homo sapiens, UniProt Q9UBS0)
SMILES,target,assay,test system,setting,measurement,result
CC(C)(C)c1nc2c(s1)c1nc(N)ncc1c1ccc(NS(=O)(=O)c3c(F)cccc3F)c(F)c12,"Mitogen-activated protein kinase kinase kinase 21 (MAP3K21, Homo sapiens, UniProt Q5TCX8)","enzyme activity, inhibitor, radiometric",,1 µM,remaining activity,90%
NS(=O)(=O)c1ccc(CNc2ccnc(Nc3cccc(CN4CCOCC4)c3)n2)cc1,STK17B,"enzyme activity, inhibitor, radiometric",,1 µM,remaining activity,96%
COc1cc2c(cc1OC)C(=O)N(CC1CCN(Cc3cccc(C#N)c3)CC1)C2,ache,"enzyme activity, inhibitor",,1 µM,inhibition,4.99%
O[C@@H]1[C@H](O)CO[C@H]1n1cnc2c(NCc3cccc(Cl)c3)nc(Cl)nc21,"Adenosine receptor A1 (ADORA1, Homo sapiens, UniProt P30542)","ligand displacement, radioligand",,"10 µM, cell membranes",inhibition,36%
Cn1c2c(c3ccc(Cl)c(Cl)c31)C(C#N)C1(CCCC1)NC2=O (centres unmarked),STK32A,"thermal stability, DSF",,10 µM,ΔTm,-0.2 °C
Brc1cnc(Nc2cccc(CN3CCOCC3)c2)nc1NCCc1c[nH]cn1,STK17B,"enzyme activity, inhibitor, radiometric",,1 µM,remaining activity,4%
COc1cc2c(cc1OC)C(=O)N(Cc1ccccn1)C2,ache,"enzyme activity, inhibitor",,1 µM,inhibition,4.59%
O=C(NCCCNc1nc(Nc2cccc(NC(=O)N3CCCC3)c2)ncc1Br)C1CCC1,STK17B,"enzyme activity, inhibitor, radiometric",,1 µM,remaining activity,0%
FC(F)(F)Oc1cccc(-c2cnc3ccc(-c4ccncc4)nn23)c1,"Mitogen-activated protein kinase kinase kinase kinase 3 (MAP4K3, Homo sapiens, UniProt Q8IVH8)","enzyme activity, inhibitor, radiometric",,5 µM,activity vs control,39%
NS(=O)(=O)c1ccc(CNc2ccnc(Nc3cccc(NC(=O)N4CCCC4)c3)n2)cc1,STK17B,"enzyme activity, inhibitor, radiometric",,1 µM,remaining activity,96%
COc1cc2c(cc1OC)C(=O)N(Cc1ccc(-c3cccs3)nc1)C2,ache,"enzyme activity, inhibitor",,1 µM,inhibition,-4.2%
O=C(Nc1cccc(Nc2ncc(Br)c(NCCc3cnc[nH]3)n2)c1)N1CCCC1,STK17B,"enzyme activity, inhibitor, radiometric",,1 µM,remaining activity,1%
CC(C)(C)c1nc(-c2cccc(NS(=O)(=O)c3c(F)cccc3F)c2F)c(-c2ccnc(N)n2)s1,RPS6KB2,"enzyme activity, inhibitor, radiometric",,1 µM,remaining activity,98%
COc1cc2c(cc1OC)C(=O)N(Cc1cccnc1)C2,ache,"enzyme activity, inhibitor",,1 µM,inhibition,0.13%
CC(C)(O)[C@H]1CC[C@H](Nc2ccc3ncc(-c4cccc(C(F)(F)F)c4)n3n2)CC1,RPS6KB2,"enzyme activity, inhibitor",,1 µM,remaining activity,82.3%
N#CC1c2c([nH]c3c(Cl)c(Cl)ccc23)C(=O)NC12CCCCC2 (racemic),STK32A,"thermal stability, DSF",,10 µM,ΔTm,0.1 °C
O=C(NCCCNc1nc(Nc2cccc(CN3CCOCC3)c2)ncc1C1CC1)C1CCC1,STK17B,"enzyme activity, inhibitor, radiometric",,1 µM,remaining activity,7%
COc1cc2c(cc1OC)C(=O)N(Cc1nccc3ccccc13)C2,ache,"enzyme activity, inhibitor",,1 µM,inhibition,-0.79%
Cn1c2c(c3ccc(Cl)c(Cl)c31)C(C#N)C1(CCOCC1)NC2=O (centres unmarked),STK32A,"thermal stability, DSF",,10 µM,ΔTm,-0.3 °C
Cc1nn(CC(F)(F)F)cc1Nc1ncc(C2CC2)c(NCc2ccc(S(N)(=O)=O)cc2)n1,STK17B,"enzyme activity, inhibitor, radiometric",,1 µM,remaining activity,88%
CCCOc1ccc(OC)c(F)c1C(=O)c1ccc(C(=O)N[C@@H]2CNC[C@H]2NC(=O)c2ccc3[nH]ncc3c2)cc1,"RAC-gamma serine/threonine-protein kinase (AKT3, Homo sapiens, UniProt Q9Y243)","enzyme activity, inhibitor",,10 µM,remaining activity,1%
N#Cc1ccc(/C=C/CN(CC[C@H](N)C(=O)O)C[C@H]2O[C@@H](n3cnc4c(N)ncnc43)[C@H](O)[C@@H]2O)cc1,"Histone-arginine methyltransferase CARM1 (CARM1, Homo sapiens, UniProt Q86X55)","enzyme activity, inhibitor",,1 µM,activity vs control,100%
COc1cc2c(cc1OC)C(=O)N(Cc1ccc3ccccc3n1)C2,ache,"enzyme activity, inhibitor",,1 µM,inhibition,3.28%
CCc1cc(-c2noc(-c3cc(OC)nc(C4CCCC4)c3)n2)cc(C)c1OC[C@@H](O)CO,"Sphingosine 1-phosphate receptor 1 (S1PR1, Homo sapiens, UniProt P21453)","calcium signal, agonist, fluorescence",HUVEC,,Emax,37%
O=C(NCCCNc1ccnc(Nc2cccc(NC(=O)N3CCCC3)c2)n1)C1CCC1,STK17B,"enzyme activity, inhibitor, radiometric",,1 µM,remaining activity,17%
COc1cc2c(cc1OC)C(=O)N(CCc1c[nH]c3ccccc13)C2,ache,"enzyme activity, inhibitor",,1 µM,inhibition,-4.59%
